The source made the active and inactive calls. The calls are words filed in the database; no cut-off is given here.
Legend:
[1] = Drug metabolism in human SW1990 cells assessed as nitric oxide release at 12 uM measured after 24 hrs by DAF-FM DA probe based flow cytometry; type: ADME, cell-based; conditions: sw1990, 24 h
In short: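 SW1990 cells at 80% confluence loaded with 5 µM DAF-FM DA for 20 min at 37 °C, rinsed, then incubated with compound. Optional 1 h pretreatment with 50 µM carboxyl-PTIO before 12 µM treatment. Fluorescence read by flow cytometry (ex 495 / em 515 nm). Mean ± SD, n = 3.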

SW1990 [2] = assay: Cytotoxicity against human SW1990 cells assessed as reduction in cell viability at 10 to 20 uM measured after 48 hrs by MTT assay; type: functional, cell-based; conditions: dose 10-20 µM
In short: (§1)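 MTT assay with 48 h compound exposure at 10 or 20 µM. Cells seeded 6 × 10⁴ per well and grown 24 h beforehand. MTT 4 h, DMSO solubilisation, A490 read. Percent cell death given as mean ± SD, n = 3.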

SW1990 [3] = assay: Induction of apoptosis in human SW1990 cells at 12 uM measured after 24 hrs by Annexin V-FITC/propidium iodide staining based flow cytometry; type: functional, cell-based
In short: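 SW1990 cells seeded 5 × 10⁵ per well and grown 24 h, then treated 24 h at 8 or 12 µM. Optional 1 h pretreatment with 20 mM NAC or 50 µM carboxyl-PTIO before 12 µM treatment. Cells stained with annexin V-FITC 15 min and PI 5 min at room temperature in the dark, then analysed by flow cytometry. Mean ± SD, n = 3.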

[4] = Metal chelating activity assessed as compound-Cu2+ complex formation measured after 40 mins by calcein dye based fluorescence assay; conditions: dose 10-50 µM
In short: (§2)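 Calcein (10 µM) in 50 mM HEPES was quenched by 10 µM CuCl₂ (or FeCl₃ for the Fe³⁺ arm). Chelator was added from DMSO stock to a final 10 or 50 µM and incubated 40 min at room temperature. Recovery rate was calculated from fluorescence (λex 485 / λem 520 nm); n = 3.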

[5] = Metal chelating activity assessed as compound-Fe3+ complex formation measured after 40 mins by calcein dye based fluorescence assay; conditions: dose 10-50 µM; in short: as §2
PANC-1 [6] = assay: Cytotoxicity against human PANC-1 cells assessed as reduction in cell viability at 20 uM measured after 48 hrs by MTT assay relative to control; type: functional; in short: as §1
A549 [7] = assay: Cytotoxicity against human A549 cells assessed as reduction in cell viability measured after 48 hrs by MTT assay; type: functional, cell-based; conditions: A549, 48 h
HeLa [8] = assay: Cytotoxicity against human HeLa cells assessed as reduction in cell viability measured after 48 hrs by MTT assay; type: functional, cell-based
HepG2 [9] = assay: Cytotoxicity against human HepG2 cells assessed as reduction in cell viability measured after 48 hrs by MTT assay; type: functional, cell-based; conditions: HepG2, 48 h
In short: (§3)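 Cells seeded 6 × 10⁴ per well, cultured 24 h at 37 °C under 5% CO₂, then exposed to compound for 48 h, with or without 50 µM CuCl₂ or FeCl₃ co-incubation. MTT added for 4 h at 37 °C, formazan dissolved in DMSO, A490 read. IC50 reported as mean (SD), n = 3.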

MCF7 [10] = assay: Cytotoxicity against human MCF7 cells assessed as reduction in cell viability measured after 48 hrs by MTT assay; type: functional, cell-based; conditions: MCF7, 48 h; in short: as §3
PANC-1 [11] = assay: Cytotoxicity against human PANC-1 cells assessed as reduction in cell viability measured after 48 hrs by MTT assay; type: functional, cell-based; conditions: PANC-1, 48 h; in short: as §3
HCT-116 [12] = assay: Cytotoxicity against human HCT-116 cells assessed as reduction in cell viability measured after 48 hrs by MTT assay; type: functional, cell-based; conditions: HCT-116, 48 h; in short: as §3
PC-3 [13] = assay: Cytotoxicity against human PC-3 cells assessed as reduction in cell viability measured after 48 hrs by MTT assay; type: functional, cell-based; conditions: PC-3, 48 h; in short: as §3
SW1990 [14] = assay: Cytotoxicity against human SW1990 cells assessed as reduction in cell viability measured after 48 hrs by MTT assay; type: functional, cell-based; conditions: SW1990, 48 h; in short: as §3
A549 [15] = assay: Cytotoxicity against human A549 cells assessed as reduction in cell viability measured after 48 hrs in presence of CuCl2 by MTT assay; type: functional, cell-based; conditions: A549, 48 h
HeLa [16] = assay: Cytotoxicity against human HeLa cells assessed as reduction in cell viability measured after 48 hrs in presence of CuCl2 by MTT assay; type: functional, cell-based
HepG2 [17] = assay: Cytotoxicity against human HepG2 cells assessed as reduction in cell viability measured after 48 hrs in presence of CuCl2 by MTT assay; type: functional, cell-based; conditions: HepG2, 48 h; in short: as §3
MCF7 [18] = assay: Cytotoxicity against human MCF7 cells assessed as reduction in cell viability measured after 48 hrs in presence of CuCl2 by MTT assay; type: functional, cell-based; conditions: MCF7, 48 h; in short: as §3
PANC-1 [19] = assay: Cytotoxicity against human PANC-1 cells assessed as reduction in cell viability measured after 48 hrs in presence of CuCl2 by MTT assay; type: functional, cell-based; conditions: PANC-1, 48 h; in short: as §3
HCT-116 [20] = assay: Cytotoxicity against human HCT-116 cells assessed as reduction in cell viability measured after 48 hrs in presence of CuCl2 by MTT assay; type: functional, cell-based; conditions: HCT-116, 48 h; in short: as §3
PC-3 [21] = assay: Cytotoxicity against human PC-3 cells assessed as reduction in cell viability measured after 48 hrs in presence of CuCl2 by MTT assay; type: functional, cell-based; conditions: PC-3, 48 h; in short: as §3
SW1990 [22] = assay: Cytotoxicity against human SW1990 cells assessed as reduction in cell viability measured after 48 hrs in presence of CuCl2 by MTT assay; type: functional, cell-based; conditions: SW1990, 48 h; in short: as §3
A549 [23] = assay: Cytotoxicity against human A549 cells assessed as reduction in cell viability measured after 48 hrs in presence of FeCl3 by MTT assay; type: functional, cell-based; conditions: A549, 48 h
HeLa [24] = assay: Cytotoxicity against human HeLa cells assessed as reduction in cell viability measured after 48 hrs in presence of FeCl3 by MTT assay; type: functional, cell-based
HepG2 [25] = assay: Cytotoxicity against human HepG2 cells assessed as reduction in cell viability measured after 48 hrs in presence of FeCl3 by MTT assay; type: functional, cell-based; conditions: HepG2, 48 h; in short: as §3
MCF7 [26] = assay: Cytotoxicity against human MCF7 cells assessed as reduction in cell viability measured after 48 hrs in presence of FeCl3 by MTT assay; type: functional, cell-based; conditions: MCF7, 48 h; in short: as §3
PANC-1 [27] = assay: Cytotoxicity against human PANC-1 cells assessed as reduction in cell viability measured after 48 hrs in presence of FeCl3 by MTT assay; type: functional, cell-based; conditions: PANC-1, 48 h; in short: as §3
HCT-116 [28] = assay: Cytotoxicity against human HCT-116 cells assessed as reduction in cell viability measured after 48 hrs in presence of FeCl3 by MTT assay; type: functional, cell-based; conditions: HCT-116, 48 h; in short: as §3
PC-3 [29] = assay: Cytotoxicity against human PC-3 cells assessed as reduction in cell viability measured after 48 hrs in presence of FeCl3 by MTT assay; type: functional, cell-based; conditions: PC-3, 48 h; in short: as §3
SW1990 [30] = assay: Cytotoxicity against human SW1990 cells assessed as reduction in cell viability measured after 48 hrs in presence of FeCl3 by MTT assay; type: functional, cell-based; conditions: SW1990, 48 h; in short: as §3
[31] = Cytotoxicity against human H6C7 cells assessed as reduction in cell viability measured after 48 hrs by MTT assay; type: cell-based; conditions: H6C7, 48 h; in short: as §3
[32] = Cytotoxicity against human RWPE2 cells assessed as reduction in cell viability measured after 48 hrs by MTT assay; type: cell-based; conditions: RWPE2, 48 h; in short: as §3
SW1990 [33] = assay: Antitumor activity against human SW1990 cells xenografted in Balb/c nude mouse assessed as tumor size at 20 mg/kg, iv administered every 3 days measured after 21 days (reference value: 1.23 +/- 0.25 cm3); type: functional; conditions: time 21 day
In short: (§4)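 Male BALB/c nude mice, 3–5 weeks old, given 1 × 10⁷ SW1990 cells subcutaneously; when tumors reached about 65 mm³, randomised to groups of eight. Saline vehicle control, dosing intravenously every three days. Tumor size monitored every two days for three weeks; tumors dissected at sacrifice on day 21, volume = d² × D/2 (d smallest, D largest diameter). Mean ± SD.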

SW1990 [34] = assay: Antitumor activity against human SW1990 cells xenografted in Balb/c nude mouse assessed as tumor growth inhibition at 20 mg/kg, iv administered every 3 days measured after 21 days relative to control; type: functional; conditions: 504 h, time 21 day, read-out: TGI; in short: as §4
[35] = Drug metabolism in human PANC-1 cells assessed as nitric oxide release at 10 uM measured after 8 hrs by Griess assay; type: ADME, cell-based; conditions: panc-1, 8 h
In short: (§5)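 Cells exposed 8 h to 10 µM compound. Nitrite measured by Griess reagent kit at 540 nm against a NaNO₂ calibration curve. Mean ± SD, n = 3.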

[36] = Drug metabolism in human SW1990 cells assessed as nitric oxide release at 10 uM measured after 8 hrs by Griess assay; type: ADME, cell-based; conditions: sw1990, 8 h; in short: as §5
A549 [37] = assay: Cytotoxicity against human A549 cells assessed as reduction in cell viability at 10 to 20 uM measured after 48 hrs by MTT assay; type: functional, cell-based; conditions: dose 10-20 µM
HeLa [38] = assay: Cytotoxicity against human HeLa cells assessed as reduction in cell viability at 10 to 20 uM measured after 48 hrs by MTT assay; type: functional, cell-based; conditions: dose 10-20 µM
HepG2 [39] = assay: Cytotoxicity against human HepG2 cells assessed as reduction in cell viability at 10 to 20 uM measured after 48 hrs by MTT assay; type: functional, cell-based; conditions: dose 10-20 µM; in short: as §1
MCF7 [40] = assay: Cytotoxicity against human MCF7 cells assessed as reduction in cell viability at 10 to 20 uM measured after 48 hrs by MTT assay; type: functional, cell-based; conditions: dose 10-20 µM; in short: as §1
PANC-1 [41] = assay: Cytotoxicity against human PANC-1 cells assessed as reduction in cell viability at 10 uM measured after 48 hrs by MTT assay; type: functional, cell-based; in short: as §1

Row | Structure (SMILES) | Activity (SW1990 [3]) | Activity [4] | Activity [5] | Activity (PANC-1 [6]) [%] | IC50 (A549 [7]) [µM] | IC50 (HeLa [8]) [µM] | IC50 (HepG2 [9]) [µM] | IC50 (MCF7 [10]) [µM] | IC50 (PANC-1 [11]) [µM] | IC50 (HCT-116 [12]) [µM] | IC50 (PC-3 [13]) [µM] | IC50 (SW1990 [14]) [µM] | IC50 (A549 [15]) [µM] | IC50 (HeLa [16]) [µM] | IC50 (HepG2 [17]) [µM] | IC50 (MCF7 [18]) [µM] | IC50 (PANC-1 [19]) [µM] | IC50 (HCT-116 [20]) [µM] | IC50 (PC-3 [21]) [µM] | IC50 (SW1990 [22]) [µM] | further results
1 | O=C(NCCCOc1nonc1S(=O)(=O)c1ccccc1)c1ccc2cccc(OCc3ccc(B(O)O)cc3)c2n1 | Active |  |  |  |  |  |  |  |  |  |  |  |  |  |  |  |  |  |  |  | Drug metabolism [1]: Metabolite_Notdetected; Activity (SW1990 [2]): inactive
2 | Oc1cccc2cccnc12 [OXYQUINOLINE] | Active | Dose-dependent effect | Dose-dependent effect | 48 | 31.2 | > 50 | > 50 | > 50 | 24.5 | 21.1 | 32 | 32.1 | 6.58 | 35.6 | 32.1 | 21.1 | 7.43 | 7.25 | 14.4 | 10.2 | IC50 (A549 [23]): 32.6 µM; IC50 (HeLa [24]): > 50 µM; IC50 (HepG2 [25]): > 50 µM; IC50 (MCF7 [26]): > 50 µM; IC50 (PANC-1 [27]): 30.4 µM; IC50 (HCT-116 [28]): 26.3 µM; IC50 (PC-3 [29]): > 50 µM; IC50 (SW1990 [30]): > 50 µM; IC50 [31]: 20.1 µM; IC50 [32]: 25.6 µM; Activity (SW1990 [33]): 0.68 cm3; inhibition in vivo at 20 mg/kg (SW1990 [34]): 44.7%
3 | O=C(NCCCOc1no[n+]([O-])c1S(=O)(=O)c1ccccc1)c1ccc2cccc(O)c2n1 |  | Dose-dependent effect | Dose-dependent effect | 75.2 | 13.8 | 28.7 | 17.9 | 13.4 | 7.54 | 14.6 | 11.7 | 9.24 | 4.68 | 9.56 | 6.32 | 3.23 | 0.86 | 5.2 | 5.63 | 1.47 | Drug metabolism [35]: Metabolite_Detected; Drug metabolism [36]: Metabolite_Detected; Activity (A549 [37]): Active; Activity (HeLa [38]): Active; Activity (HepG2 [39]): Active; Activity (MCF7 [40]): Active; Activity (PANC-1 [41]): Active; IC50 (A549 [23]): 17.9 µM; IC50 (HeLa [24]): 33.2 µM; IC50 (HepG2 [25]): 22.4 µM; IC50 (MCF7 [26]): 18.2 µM; IC50 (PANC-1 [27]): 13.9 µM; IC50 (HCT-116 [28]): 20.1 µM; IC50 (PC-3 [29]): 17.1 µM; IC50 (SW1990 [30]): 12.1 µM; IC50 [31]: 9.05 µM; IC50 [32]: 8.77 µM
